ChEMBL document CHEMBL1138831, “Computer-assisted design of selective imidazole inhibitors for cytochrome p450 enzymes” (J Med Chem, 2004)

What was measured:
Camphor 5-monooxygenase [1] = biological target: T1, Camphor 5-monooxygenase (Pseudomonas putida, UniProt P00183); test: Inhibition of wild type cytochrome P450cam expressed in Escherichia coli
T1 sequence (P00183 whole entry): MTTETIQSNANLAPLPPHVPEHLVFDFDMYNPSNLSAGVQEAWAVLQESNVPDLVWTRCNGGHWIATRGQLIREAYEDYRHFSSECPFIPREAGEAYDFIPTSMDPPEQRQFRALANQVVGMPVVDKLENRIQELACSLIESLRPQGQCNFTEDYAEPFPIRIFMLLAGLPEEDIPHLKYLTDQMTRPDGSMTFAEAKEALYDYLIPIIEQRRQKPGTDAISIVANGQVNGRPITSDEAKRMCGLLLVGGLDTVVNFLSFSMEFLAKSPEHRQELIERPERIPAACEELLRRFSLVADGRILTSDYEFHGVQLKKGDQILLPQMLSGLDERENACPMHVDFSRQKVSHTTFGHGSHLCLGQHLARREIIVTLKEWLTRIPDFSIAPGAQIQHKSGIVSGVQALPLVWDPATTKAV

Camphor 5-monooxygenase [2] = biological target: T1, Camphor 5-monooxygenase; test: Inhibition of wild type cytochrome P450cam expressed in Escherichia coli at 1 mM
Outline: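 Camphor-depleted enzyme in 100 mM potassium phosphate, with inhibitor at 1 mM added in DMSO (≤3% of volume). Incubated 15 min at 20 °C, then quenched with CH2Cl2 containing 2 mM β-thujone internal standard. Turnover was taken from the GC product/starting-material ratio and expressed as percent inhibition.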

Camphor 5-monooxygenase [3] = biological target: T2, Camphor 5-monooxygenase (Pseudomonas putida, UniProt P00183, L244A); test: Inhibition of L244A mutant cytochrome P450cam expressed in Escherichia coli
Outline: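 Camphor-depleted enzyme at 20 nM in 100 mM potassium phosphate, with inhibitor at varying amounts added in DMSO (≤3% of volume). Incubated 15 min at 20 °C, then quenched with CH2Cl2 containing 2 mM β-thujone internal standard. Product/starting-material ratio was measured by GC to give turnover, and IC50 was fitted with a Langmuir isotherm.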

Camphor 5-monooxygenase [4] = biological target: T2, Camphor 5-monooxygenase; test: Binding constant for L244A mutant cytochrome P450cam expressed in Escherichia coli; conditions: read-out: Ks
Outline: (§1)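 Camphor stripped from the enzyme by two elutions with 100 mM sodium phosphate over a size-exclusion column, leaving low-spin water-bound heme. 0.5 μM protein in 100 mM potassium phosphate at 37 °C, measured by difference UV spectroscopy. The 416 nm trough to 424 nm peak absorbance difference was fitted by nonlinear regression to ΔA = ΔAmax[I]/(Ks+[I]).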

Camphor 5-monooxygenase [5] = biological target: T1, Camphor 5-monooxygenase; test: Binding constant for wild type cytochrome P450cam expressed in Escherichia coli; conditions: read-out: Ks; outline: as §1

SMILES	IC50 (Camphor 5-monooxygenase [1])	inhibition at 1000 µM (Camphor 5-monooxygenase [2])	IC50 (Camphor 5-monooxygenase [3])	further results
c1cn(CC2CC2)cn1	4 µM	–	–	–
CC(C)(C)Cc1cncn1C1CC1	–	80%	129 µM	–
c1cn(CC2CCCCC2)cn1	1.5 µM	–	–	–
CCCc1cncn1CC1CC1	–	60%	36 µM	–
CCCc1cncn1C1CCCC1	–	60%	6.5 µM	–
CCC(CC)Cn1ccnc1	0.8 µM	–	–	–
CC(C)Cc1cncn1CC1CC1	–	20%	10.1 µM	–
c1ccc(Cn2cncc2C2CC2)cc1	–	30%	41 µM	–
c1ccc(Cn2ccnc2)cc1 [BENZYLIMIDAZOLE]	16 µM	–	–	–
CC(=O)N1CCN(c2ccc(OC[C@@H]3CO[C@@](Cn4ccnc4)(c4ccc(Cl)cc4Cl)O3)cc2)CC1 [KETOCONAZOLE]	–	–	–	Kd (Camphor 5-monooxygenase [4]): 0.6 µM; Kd (Camphor 5-monooxygenase [5]): 0.5 µM
